Reference: ChEMBL document CHEMBL5136970, “Influence of ring size in conformationally restricted ring I analogs of paromomycin on antiribosomal and antibacterial activity” (RSC Med Chem, 2021)
Values after ≈ are worked out from the molar mass of the structure shown.

Experiments:
Bacterial 70S ribosome = assay: Inhibition of Mycobacterium smegmatis wild type ribosomes assessed as inhibition of translation activity using Firefly luciferase mRNA reporter based luminescence analysis; format: subcellular, Mycolicibacterium smegmatis
How it was run: (§1)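 Cell-free ribosomal translation inhibition with IC50 reported in μM. Values were determined in duplicate or more, except for a few compounds in the mitochondrial hybrid assays, where limited material allowed fewer runs.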

[1] = Inhibition of human mitochondrial ribosome Mit 13 hybridized with Mycobacterium smegmatis ribosome assessed as inhibition of translation activity using Firefly luciferase mRNA reporter based luminescence analysis
How it was run: (§2)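 Cell-free ribosomal translation assay. IC50 reported in μM ± STD, determined in duplicate or more, with fewer replicates for a few compounds where material was limited.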

[2] = Inhibition of human mitochondrial ribosome Mit 13 A1555G mutant hybridized with Mycobacterium smegmatis ribosome assessed as inhibition of translation activity using Firefly luciferase mRNA reporter based luminescence analysis; how it was run: as §1
[3] = Inhibition of human cytoplasmic ribosome Cyt 14 hybridized with Mycobacterium smegmatis ribosome assessed as inhibition of translation activity using Firefly luciferase mRNA reporter based luminescence analysis; how it was run: as §2
[4] = Selectivity ratio of IC50 for inhibition of human mitochondrial ribosome Mit 13 hybridized with Mycobacterium smegmatis ribosome to IC50 for inhibition of Mycobacterium smegmatis wild type ribosomes
[5] = Selectivity ratio of IC50 for inhibition of human mitochondrial ribosome Mit 13 A1555G mutant hybridized with Mycobacterium smegmatis ribosomes to IC50 for inhibition of Mycobacterium smegmatis wild type ribosomes
[6] = Selectivity ratio of IC50 for inhibition of human cytoplasmic ribosome Cyt 14 hybridized with Mycobacterium smegmatis ribosomes to IC50 for inhibition of Mycobacterium smegmatis wild type ribosomes
Staphylococcus aureus = assay: Antibacterial activity against methicillin-resistant Staphylococcus aureus AG038; format: functional
Escherichia coli = assay: Antibacterial activity against Escherichia coli AG001; format: functional
Acinetobacter baumannii = assay: Antibacterial activity against Acinetobacter baumannii AG225; format: functional
Klebsiella pneumoniae = assay: Antibacterial activity against Klebsiella pneumoniae AG215; format: functional
Enterobacter cloacae = assay: Antibacterial activity against Enterobacter cloacae AG290; format: functional
Pseudomonas aeruginosa = assay: Antibacterial activity against Pseudomonas aeruginosa AG031; format: functional

| Compound | IC50 (Bacterial 70S ribosome) [µM] | IC50 [1] [µM] | IC50 [2] [µM] | IC50 [3] [µM] | Ratio IC50 [4] | Ratio IC50 [5] | Ratio IC50 [6] | MIC (Staphylococcus aureus) [µg/mL] | MIC (Escherichia coli) [µg/mL] | MIC (Acinetobacter baumannii) [µg/mL] | MIC (Klebsiella pneumoniae) [µg/mL] | MIC (Enterobacter cloacae) [µg/mL] | MIC (Pseudomonas aeruginosa) [µg/mL] |
| --- | --- | --- | --- | --- | --- | --- | --- | --- | --- | --- | --- | --- | --- |
| NC[C@@H]1O[C@H](O[C@H]2[C@@H](O)[C@H](O[C@@H]3[C@@H](O)[C@H](N)C[C@H](N)[C@H]3O[C@H]3O[C@H]4[C@@H](OCCC[C@@H]4O)[C@H](O)[C@H]3N)O[C@@H]2CO)[C@H](N)[C@@H](O)[C@@H]1O | 0.071 | 243 | 42 | 56 | 3420 | 592 | 789 | 2 (≈ 3.05 µM) | 4 (≈ 6.1 µM) | 4 (≈ 6.1 µM) | 2 (≈ 3.05 µM) | 2 (≈ 3.05 µM) | 64 (≈ 97.6 µM) |
| NC[C@@H]1O[C@H](O[C@H]2[C@@H](O)[C@H](O[C@@H]3[C@@H](O)[C@H](N)C[C@H](N)[C@H]3O[C@H]3O[C@H]4[C@@H](OCCC[C@H]4O)[C@H](O)[C@H]3N)O[C@@H]2CO)[C@H](N)[C@@H](O)[C@@H]1O | 1.5 | 514 | 545 |  | 342 | 363 |  | 32 (≈ 48.8 µM) | 64 (≈ 97.6 µM) | 32 (≈ 48.8 µM) | 32 (≈ 48.8 µM) | 32 (≈ 48.8 µM) | > 128 |
| NC[C@@H]1O[C@H](O[C@H]2[C@@H](O)[C@H](O[C@@H]3[C@@H](O)[C@H](N)C[C@H](N)[C@H]3O[C@H]3O[C@H]4[C@@H](OC[C@@H]4O)[C@H](O)[C@H]3N)O[C@@H]2CO)[C@H](N)[C@@H](O)[C@@H]1O | 0.13 | 151 |  | 40 | 943 |  | 250 | 16 (≈ 25.5 µM) | 32 (≈ 51 µM) | 32 (≈ 51 µM) | 16 (≈ 25.5 µM) | 32 (≈ 51 µM) | > 128 |
| NC[C@@H]1O[C@H](O[C@H]2[C@@H](O)[C@H](O[C@@H]3[C@@H](O)[C@H](N)C[C@H](N)[C@H]3O[C@H]3O[C@H]4[C@@H](OCC[C@@H]4O)[C@H](O)[C@H]3N)O[C@@H]2CO)[C@H](N)[C@@H](O)[C@@H]1O | 0.12 | 231 | 132 | 120 | 1920 | 1100 | 1000 | 2 (≈ 3.12 µM) | 8 (≈ 12.5 µM) | 8 (≈ 12.5 µM) | 4 (≈ 6.23 µM) | 4 (≈ 6.23 µM) | > 128 |
| C[C@@H]1C[C@@H](O)[C@H]2O[C@H](O[C@H]3[C@H](O[C@@H]4O[C@H](CO)[C@@H](O[C@H]5O[C@@H](CN)[C@@H](O)[C@H](O)[C@H]5N)[C@H]4O)[C@@H](O)[C@H](N)C[C@@H]3N)[C@H](N)[C@@H](O)[C@@H]2O1 | 0.89 | 372 | 327 | 266 | 418 | 367 | 299 | 32 (≈ 48.8 µM) | 32 (≈ 48.8 µM) | 32 (≈ 48.8 µM) | 16 (≈ 24.4 µM) | 32 (≈ 48.8 µM) | > 128 |
| NC[C@@H]1O[C@H](O[C@H]2[C@@H](O)[C@H](O[C@@H]3[C@@H](O)[C@H](N)C[C@H](N)[C@H]3O[C@H]3O[C@H]4[C@@H](OCC[C@H]4O)[C@H](O)[C@H]3N)O[C@@H]2CO)[C@H](N)[C@@H](O)[C@@H]1O | 3.3 | 554 | 602 | 557 | 168 | 182 | 169 | 32 (≈ 49.9 µM) | 128 (≈ 199 µM) | 64 (≈ 99.7 µM) | 64 (≈ 99.7 µM) | 64 (≈ 99.7 µM) | > 128 |
| C[C@@H]1C[C@H](O)[C@H]2O[C@H](O[C@H]3[C@H](O[C@@H]4O[C@H](CO)[C@@H](O[C@H]5O[C@@H](CN)[C@@H](O)[C@H](O)[C@H]5N)[C@H]4O)[C@@H](O)[C@H](N)C[C@@H]3N)[C@H](N)[C@@H](O)[C@@H]2O1 | 0.063 | 250 | 20 | 34 | 3970 | 317 | 540 | 4 (≈ 6.1 µM) | 4 (≈ 6.1 µM) | 4 (≈ 6.1 µM) | 2 (≈ 3.05 µM) | 2 (≈ 3.05 µM) | 32 (≈ 48.8 µM) |
| NC[C@@H]1O[C@H](O[C@H]2[C@@H](O)[C@H](O[C@@H]3[C@@H](O)[C@H](N)C[C@H](N)[C@H]3O[C@H]3O[C@H](CO)[C@@H](O)[C@H](O)[C@H]3N)O[C@@H]2CO)[C@H](N)[C@@H](O)[C@@H]1O [PAROMOMYCIN] | 0.033 | 131 | 12 | 37 | 3970 | 364 | 1120 | 2 (≈ 3.25 µM) | 2 (≈ 3.25 µM) | 2 (≈ 3.25 µM) | 1 (≈ 1.62 µM) | 2 (≈ 3.25 µM) | > 128 |
| NC[C@@H]1O[C@H](O[C@H]2[C@@H](O)[C@H](O[C@@H]3[C@@H](O)[C@H](N)C[C@H](N)[C@H]3O[C@H]3O[C@H]4[C@@H](OC[C@H]4O)[C@H](O)[C@H]3N)O[C@@H]2CO)[C@H](N)[C@@H](O)[C@@H]1O | 0.2 | 131 | 117 | 276 | 655 | 585 | 1380 | 8 (≈ 12.7 µM) | 16 (≈ 25.5 µM) | 8 (≈ 12.7 µM) | 4 (≈ 6.37 µM) | 8 (≈ 12.7 µM) | > 64 |
